Measured values from ChEMBL document CHEMBL1152917, “Benzothiophene piperazine and piperidine urea inhibitors of fatty acid amide hydrolase (FAAH)” (2009).
Active and inactive are the calls of the source. The calls are words filed in the database; no cut-off is given here.

Columns and labels:
[1] = molecular target: T1, Fatty-acid amide hydrolase 1 (Rattus norvegicus) (UniProt P97612); experiment: Ratio of Kinact to Ki for histidine6-tagged rat FAAH
T1 sequence (whole entry): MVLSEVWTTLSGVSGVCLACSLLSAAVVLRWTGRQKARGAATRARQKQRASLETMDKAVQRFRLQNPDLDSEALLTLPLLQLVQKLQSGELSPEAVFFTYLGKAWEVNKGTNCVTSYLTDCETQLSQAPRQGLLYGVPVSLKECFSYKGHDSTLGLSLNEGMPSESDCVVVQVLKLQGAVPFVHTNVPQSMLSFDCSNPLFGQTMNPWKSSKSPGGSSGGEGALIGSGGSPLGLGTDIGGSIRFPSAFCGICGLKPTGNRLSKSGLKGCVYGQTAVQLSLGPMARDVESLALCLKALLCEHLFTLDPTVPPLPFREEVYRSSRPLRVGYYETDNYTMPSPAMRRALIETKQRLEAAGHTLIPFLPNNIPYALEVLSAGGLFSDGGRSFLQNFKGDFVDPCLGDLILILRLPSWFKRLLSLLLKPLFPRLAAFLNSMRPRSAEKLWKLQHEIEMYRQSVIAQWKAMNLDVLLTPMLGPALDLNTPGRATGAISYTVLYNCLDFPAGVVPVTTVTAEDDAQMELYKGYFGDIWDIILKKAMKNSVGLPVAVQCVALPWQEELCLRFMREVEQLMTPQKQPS
Method in brief: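 Rat FAAH construct: aa 30–579, N-terminal transmembrane-deleted, N-terminal His6 tag, E. coli-expressed and purified to >95% purity. Activity read by a GDH-coupled enzyme assay in 384-well plates. Second-order kinact/Ki was derived from the linear slope of kobs versus [I], correcting with (1+[S]/Km).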

[2] = molecular target: T2, Fatty-acid amide hydrolase 1 (Homo sapiens) (UniProt O00519); experiment: Ratio of Kinact to Ki for histidine6-tagged human FAAH
T2 sequence (whole entry): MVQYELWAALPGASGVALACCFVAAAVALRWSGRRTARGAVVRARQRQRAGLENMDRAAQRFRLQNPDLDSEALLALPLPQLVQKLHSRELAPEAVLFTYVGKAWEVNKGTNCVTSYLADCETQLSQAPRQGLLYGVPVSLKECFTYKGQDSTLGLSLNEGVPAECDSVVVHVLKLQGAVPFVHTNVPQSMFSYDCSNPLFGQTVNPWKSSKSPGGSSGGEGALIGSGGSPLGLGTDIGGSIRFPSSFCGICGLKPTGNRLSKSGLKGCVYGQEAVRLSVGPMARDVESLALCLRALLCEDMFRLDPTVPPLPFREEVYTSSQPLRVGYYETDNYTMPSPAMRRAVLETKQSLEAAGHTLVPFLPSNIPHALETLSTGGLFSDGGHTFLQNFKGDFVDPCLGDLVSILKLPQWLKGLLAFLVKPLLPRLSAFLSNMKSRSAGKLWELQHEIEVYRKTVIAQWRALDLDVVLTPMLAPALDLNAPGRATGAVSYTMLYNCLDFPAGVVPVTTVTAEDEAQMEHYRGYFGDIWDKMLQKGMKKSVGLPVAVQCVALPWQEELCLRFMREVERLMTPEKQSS
Method in brief: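 Human FAAH construct: aa 32–579, N-terminal transmembrane-deleted, N-terminal His6 tag, expressed in E. coli and purified to >95% by SDS–PAGE. Potency measured as kinact/Ki in a GDH-coupled FAAH assay in 384-well format. kobs was plotted against [I]; kinact/Ki came from the slope kinact/[Ki(1+[S]/Km)].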

[3] = molecular target: T2, Fatty-acid amide hydrolase 1 (Homo sapiens); experiment: Inhibition of histidine6-tagged FAAH from human brain proteomes at 10 to 100 uM
Method in brief: (§1)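 Competitive activity-based protein profiling with FP probe labeling of serine hydrolases. Proteomes used: soluble mouse liver, mouse kidney, human liver and human heart, plus human brain membrane. Compounds tested at 100 μM, reference at 10 and 100 μM. Inhibited bands were read by gel; FAAH and off-target labeling were judged by band loss.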

[4] = molecular target: T3, Fatty-acid amide hydrolase 1 (Mus musculus) (UniProt O08914); experiment: Inhibition of histidine6-tagged FAAH from mouse liver proteomes at 10 to 100 uM; method in brief: as §1
T3 sequence (whole entry): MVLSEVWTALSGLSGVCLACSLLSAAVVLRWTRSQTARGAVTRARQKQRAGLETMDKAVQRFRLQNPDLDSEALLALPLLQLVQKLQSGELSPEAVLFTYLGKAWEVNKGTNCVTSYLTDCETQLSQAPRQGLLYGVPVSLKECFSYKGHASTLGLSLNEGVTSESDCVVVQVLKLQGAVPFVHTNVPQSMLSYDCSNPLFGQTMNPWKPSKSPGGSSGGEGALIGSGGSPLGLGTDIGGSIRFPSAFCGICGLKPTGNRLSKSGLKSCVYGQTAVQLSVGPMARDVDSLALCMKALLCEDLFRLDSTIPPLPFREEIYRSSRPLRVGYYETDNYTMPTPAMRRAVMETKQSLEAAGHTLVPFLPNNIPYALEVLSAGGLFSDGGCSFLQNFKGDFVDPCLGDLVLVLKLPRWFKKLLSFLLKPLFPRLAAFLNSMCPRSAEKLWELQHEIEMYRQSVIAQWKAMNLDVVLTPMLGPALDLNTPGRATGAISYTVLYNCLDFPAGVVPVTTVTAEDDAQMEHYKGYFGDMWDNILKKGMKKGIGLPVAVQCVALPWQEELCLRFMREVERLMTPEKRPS

[5] = molecular target: T2, Fatty-acid amide hydrolase 1 (Homo sapiens); experiment: Inhibition of histidine6-tagged FAAH from human heart proteomes at 10 to 100 uM; method in brief: as §1
[6] = molecular target: T2, Fatty-acid amide hydrolase 1 (Homo sapiens); experiment: Inhibition of histidine6-tagged FAAH from human liver proteomes at 10 to 100 uM; method in brief: as §1
[7] = molecular target: T3, Fatty-acid amide hydrolase 1 (Mus musculus); experiment: Inhibition of histidine6-tagged FAAH from mouse kidney proteomes at 10 to 100 uM; format: tissue-based; method in brief: as §1

Cc1c(CN2CCN(C(=O)NCCO)CC2)sc2ccccc12
Ratio [1]: < 10 M⁻¹ s⁻¹ | Ratio [2]: 42 M⁻¹ s⁻¹

Cc1c(CN2CCN(C(=O)Nc3ccc(C(F)(F)F)nc3)CC2)sc2ccccc12
Ratio [1]: < 10 M⁻¹ s⁻¹ | Ratio [2]: 42 M⁻¹ s⁻¹

Cc1ccc(NC(=O)N2CCN(Cc3sc4ccccc4c3C)CC2)cn1
inhibition [3]: Active | inhibition [4]: Active | inhibition [5]: Active | inhibition [6]: Active | Ratio [1]: 390 M⁻¹ s⁻¹ | Ratio [2]: 44 M⁻¹ s⁻¹ | inhibition [7]: Active

Cc1c(CN2CCN(C(=O)Nc3ccc(Oc4cccnc4)nc3)CC2)sc2ccccc12
Ratio [1]: < 10 M⁻¹ s⁻¹ | Ratio [2]: < 10 M⁻¹ s⁻¹

Cc1c(CN2CCN(C(=O)Nc3ccc(N)nc3)CC2)sc2ccccc12
Ratio [1]: 762 M⁻¹ s⁻¹ | Ratio [2]: 1920 M⁻¹ s⁻¹

Cc1ccc2sc(CN3CCN(C(=O)Nc4cccnc4)CC3)c(C)c2c1
Ratio [1]: 557 M⁻¹ s⁻¹ | Ratio [2]: 2640 M⁻¹ s⁻¹

Cc1c(CN2CCN(C(=O)NCc3ccccc3)CC2)sc2ccccc12
Ratio [1]: < 10 M⁻¹ s⁻¹ | Ratio [2]: < 10 M⁻¹ s⁻¹

Cc1c(CN2CCN(C(=O)Nc3ccc(Br)nc3)CC2)sc2ccccc12
Ratio [1]: 157 M⁻¹ s⁻¹ | Ratio [2]: 70 M⁻¹ s⁻¹

C=C(c1sc2ccccc2c1C)C1CCN(C(=O)Nc2cccnc2)CC1
Ratio [1]: 991 M⁻¹ s⁻¹ | Ratio [2]: 5440 M⁻¹ s⁻¹

CCCCNC(=O)N1CCN(Cc2sc3ccccc3c2C)CC1
Ratio [1]: 13 M⁻¹ s⁻¹ | Ratio [2]: 44 M⁻¹ s⁻¹

Cc1c(CC2CCN(C(=O)Nc3cccnc3)CC2)sc2cccc(F)c12
Ratio [1]: 1550 M⁻¹ s⁻¹ | Ratio [2]: 4150 M⁻¹ s⁻¹

Cc1c(CN2CCN(C(=O)Nc3cccnc3)CC2)sc2ccc(C(F)(F)F)cc12
Ratio [1]: 219 M⁻¹ s⁻¹ | Ratio [2]: 1390 M⁻¹ s⁻¹

Cc1c(C(O)C2CCN(C(=O)Nc3cccnc3)CC2)sc2ccccc12 (racemic)
Ratio [1]: 79 M⁻¹ s⁻¹ | Ratio [2]: 200 M⁻¹ s⁻¹

CCc1c(CN2CCN(C(=O)Nc3cccnc3)CC2)sc2ccccc12
Ratio [1]: 774 M⁻¹ s⁻¹ | Ratio [2]: 1400 M⁻¹ s⁻¹

Cc1c(CN2CCN(C(=O)Nc3cccnc3)CC2)sc2cccc(F)c12
Ratio [1]: 1200 M⁻¹ s⁻¹ | Ratio [2]: 3320 M⁻¹ s⁻¹

COc1ccc2sc(CN3CCN(C(=O)Nc4cccnc4)CC3)c(C)c2c1
Ratio [1]: 500 M⁻¹ s⁻¹ | Ratio [2]: 1380 M⁻¹ s⁻¹

CNc1ccc(NC(=O)N2CCN(Cc3sc4ccccc4c3C)CC2)cn1
Ratio [1]: 635 M⁻¹ s⁻¹ | Ratio [2]: 1000 M⁻¹ s⁻¹

Cc1c(CN2CCN(C(=O)NC(C)(C)C)CC2)sc2ccccc12
Ratio [1]: < 10 M⁻¹ s⁻¹ | Ratio [2]: < 10 M⁻¹ s⁻¹

Cc1ccc2c(Cl)c(CN3CCN(C(=O)Nc4ccc(C)nc4)CC3)sc2c1
Ratio [1]: 14 M⁻¹ s⁻¹ | Ratio [2]: 73 M⁻¹ s⁻¹

CNC(=O)CNC(=O)N1CCN(Cc2sc3ccccc3c2C)CC1
Ratio [1]: < 10 M⁻¹ s⁻¹ | Ratio [2]: < 10 M⁻¹ s⁻¹

Cc1noc(NC(=O)N2CCN(Cc3sc4ccccc4c3C)CC2)c1C
Ratio [1]: 1430 M⁻¹ s⁻¹ | Ratio [2]: 1560 M⁻¹ s⁻¹

CCc1c(CN2CCN(C(=O)Nc3cccnc3)CC2)sc2ccc(F)cc12
Ratio [1]: 617 M⁻¹ s⁻¹ | Ratio [2]: 1810 M⁻¹ s⁻¹

Cc1c(CN2CCN(C(=O)Nc3cccnc3)CC2)sc2ccc(Cl)cc12
Ratio [1]: 1130 M⁻¹ s⁻¹ | Ratio [2]: 2820 M⁻¹ s⁻¹

Cc1c(C(C)C2CCN(C(=O)Nc3cccnc3)CC2)sc2ccccc12 (racemic)
Ratio [1]: 48 M⁻¹ s⁻¹ | Ratio [2]: 114 M⁻¹ s⁻¹

Cc1c(CN2CCN(C(=O)Nc3cccnc3)CC2)sc2ccc(F)cc12
Ratio [1]: 779 M⁻¹ s⁻¹ | Ratio [2]: 3130 M⁻¹ s⁻¹

Cc1c(C(C)C2CCN(C(=O)Nc3cccnc3)CC2)sc2ccccc12 (stereo in doubt; 17-E1)
Ratio [1]: < 10 M⁻¹ s⁻¹ | Ratio [2]: 34 M⁻¹ s⁻¹

CCc1c(CC2CCN(C(=O)Nc3cccnc3)CC2)sc2ccccc12
Ratio [1]: 1010 M⁻¹ s⁻¹ | Ratio [2]: 1670 M⁻¹ s⁻¹

Cc1ccc(NC(=O)N2CCN(Cc3sc4ccccc4c3Cl)CC2)cn1
Ratio [1]: 133 M⁻¹ s⁻¹ | Ratio [2]: 900 M⁻¹ s⁻¹

Cc1c(CN2CCN(C(=O)Nc3ccc(Cl)nc3)CC2)sc2ccccc12
Ratio [1]: 242 M⁻¹ s⁻¹ | Ratio [2]: < 10 M⁻¹ s⁻¹

Cc1c(CN2CCN(C(=O)Nc3ccccc3)CC2)sc2ccccc12
Ratio [1]: 762 M⁻¹ s⁻¹ | Ratio [2]: 1920 M⁻¹ s⁻¹

Cc1cnc(NC(=O)N2CCN(Cc3sc4ccccc4c3C)CC2)s1
Ratio [1]: < 10 M⁻¹ s⁻¹ | Ratio [2]: < 10 M⁻¹ s⁻¹

Cc1c(CN2CCN(C(=O)Nc3ccccn3)CC2)sc2ccccc12
Ratio [1]: 635 M⁻¹ s⁻¹ | Ratio [2]: 1000 M⁻¹ s⁻¹

O=C(Nc1cccnc1)N1CCN(Cc2cc3ccccc3s2)CC1
Ratio [1]: 174 M⁻¹ s⁻¹ | Ratio [2]: 695 M⁻¹ s⁻¹

Cc1c(CN2CCN(C(=O)NC(C)C)CC2)sc2ccccc12
Ratio [1]: < 10 M⁻¹ s⁻¹ | Ratio [2]: 70 M⁻¹ s⁻¹

CCOc1ccc2c(C)c(CN3CCN(C(=O)Nc4cccnc4)CC3)sc2c1
Ratio [1]: < 10 M⁻¹ s⁻¹ | Ratio [2]: 14 M⁻¹ s⁻¹

CCN(CC)c1ccc(NC(=O)N2CCN(Cc3sc4ccccc4c3C)CC2)cn1
Ratio [1]: 1430 M⁻¹ s⁻¹ | Ratio [2]: 1560 M⁻¹ s⁻¹

Cc1c(C(C)C2CCN(C(=O)Nc3cccnc3)CC2)sc2ccccc12 (stereo in doubt; 17-E2)
Ratio [1]: 110 M⁻¹ s⁻¹ | Ratio [2]: 617 M⁻¹ s⁻¹

Cc1c(C(=O)C2CCN(C(=O)Nc3cccnc3)CC2)sc2ccccc12
Ratio [1]: 1230 M⁻¹ s⁻¹ | Ratio [2]: 3600 M⁻¹ s⁻¹

Cc1c(CN2CCN(C(=O)Nc3cccnc3)CC2)sc2ccccc12
Ratio [1]: 1080 M⁻¹ s⁻¹ | Ratio [2]: 2400 M⁻¹ s⁻¹

COc1ccc2c(C)c(CN3CCN(C(=O)Nc4cccnc4)CC3)sc2c1
Ratio [1]: 113 M⁻¹ s⁻¹ | Ratio [2]: 73 M⁻¹ s⁻¹

Cc1c(CN2CCN(C(=O)NC3CCCCC3)CC2)sc2ccccc12
Ratio [1]: < 10 M⁻¹ s⁻¹ | Ratio [2]: < 10 M⁻¹ s⁻¹

Cc1ccc(NC(=O)N2CCN(Cc3sc4ccc(F)cc4c3C)CC2)cn1
Ratio [1]: 260 M⁻¹ s⁻¹ | Ratio [2]: 1870 M⁻¹ s⁻¹

Cc1c(CC2CCN(C(=O)Nc3cccnc3)CC2)sc2ccccc12
Ratio [1]: 2610 M⁻¹ s⁻¹ | Ratio [2]: 5130 M⁻¹ s⁻¹

CC(=O)Nc1ccc(NC(=O)N2CCN(Cc3sc4ccccc4c3C)CC2)cn1
Ratio [1]: < 10 M⁻¹ s⁻¹ | Ratio [2]: < 10 M⁻¹ s⁻¹

CCNc1ccc(NC(=O)N2CCN(Cc3sc4ccccc4c3C)CC2)cn1
Ratio [1]: 191 M⁻¹ s⁻¹ | Ratio [2]: 924 M⁻¹ s⁻¹

NC(=O)c1cccc(-c2cccc(OC(=O)NC3CCCCC3)c2)c1
inhibition [3]: Active | inhibition [4]: Active | inhibition [5]: Active | inhibition [6]: Active | inhibition [7]: Active

Cc1c(CN2CCN(C(=O)Nc3ccc(-c4ccccc4)nc3)CC2)sc2ccccc12
Ratio [1]: 1220 M⁻¹ s⁻¹ | Ratio [2]: < 10 M⁻¹ s⁻¹

Cc1c(CN2CCN(C(=O)Nc3ccc(N(C)C)nc3)CC2)sc2ccccc12
Ratio [1]: 1080 M⁻¹ s⁻¹ | Ratio [2]: 2400 M⁻¹ s⁻¹

Cc1c(CN2CCN(C(=O)Nc3cccnn3)CC2)sc2ccccc12
Ratio [1]: 191 M⁻¹ s⁻¹ | Ratio [2]: 924 M⁻¹ s⁻¹

Cc1ccc2sc(CN3CCN(C(=O)Nc4ccc(C)nc4)CC3)c(C)c2c1
Ratio [1]: 183 M⁻¹ s⁻¹ | Ratio [2]: 1170 M⁻¹ s⁻¹

Cc1ccc2sc(CC3CCN(C(=O)Nc4cccnc4)CC3)c(C)c2c1
Ratio [1]: 482 M⁻¹ s⁻¹ | Ratio [2]: 3020 M⁻¹ s⁻¹

Cc1ccc(NC(=O)N2CCN(Cc3sc4cccc(F)c4c3C)CC2)cn1
Ratio [1]: 758 M⁻¹ s⁻¹ | Ratio [2]: 1980 M⁻¹ s⁻¹

CCc1c(CC2CCN(C(=O)Nc3cccnc3)CC2)sc2ccc(F)cc12
Ratio [1]: 1140 M⁻¹ s⁻¹ | Ratio [2]: 2290 M⁻¹ s⁻¹
